ChEMBL document CHEMBL4411310, “Identification of a novel DGKα inhibitor for XLP-1 therapy by virtual screening” (Eur J Med Chem, 2019)
Active and inactive are the calls of the source. No cut-off for these calls is given here.

What was measured:
Jurkat = assay: Cytotoxicity against human Jurkat cells assessed as reduction in cell viability at 1 uM after 24 hrs by trypan blue exclusion assay; type: cell-based
Outline: (§1)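 SAP-shRNA or control-shRNA Jurkat cells, 0.5 × 10^5 cells/well in triplicate, in wells left uncoated or precoated for 24 h at 4 °C with anti-CD3 OKT3 (50 μg/ml) or PHA-P (50 μg/ml). Inhibitor at 1 μM or DMSO control for 24 h. Live cells counted by trypan blue exclusion; % cell loss versus untreated controls. At least three experiments.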

[1] = target: T1, Diacylglycerol kinase alpha (Homo sapiens, UniProt P23743); assay: Inhibition of OST-tagged DGKalpha (unknown origin) expressed in MDCK cell homogenates assessed as residual activity at 100 uM using DAG as substrate measured after 5 mins in presence of [gamma-32P]ATP by TLC analysis relative to control; type: cell-free
[2] = target: T1, Diacylglycerol kinase alpha; assay: Inhibition of OST-tagged DGKalpha (unknown origin) expressed in MDCK cell homogenates using DAG as substrate measured after 5 mins in presence of [gamma-32P]ATP by TLC analysis; type: cell-free
Outline: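 Doxycycline-induced (1 μg/ml, 2 days) MDCK cells expressing OST-DGKα, homogenized in Hepes pH 8 buffer with EDTA, EGTA, vanadate and protease inhibitors. Initial velocity measured 5 min at 27 °C with saturating 1,2-dioleoyl-sn-glycerol and γ32P-ATP plus 25 μM unlabelled ATP and MgCl2. Stopped with HCl, lipids extracted, separated by TLC, radioactive phosphatidic acid quantified by imager. IC50 from 0.1–100 μM, ≥3 experiments, normalized fit.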

[3] = target: T1, Diacylglycerol kinase alpha; assay: Inhibition of DGKalpha in OKT3-induced human T cells harboring SAP siRNA assessed as restoration of TCR-induced NR4A3 upregulation at 10 uM after 4 hrs by RT-PCR analysis; type: cell-based
Outline: (§2)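 Activated PBL transfected with SAP or control siRNA, 4 days in culture. Restimulated with OKT3 (10 μg/ml), with or without inhibitor at 10 μM. After 4 h, NR4A1 and NR4A3 measured by TaqMan qPCR normalised to GUSB. At least four independent experiments.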

[4] = target: T-cell receptor (Homo sapiens) (UniProt P04437+P01848+P04435+P03979); assay: Effect on TCR signaling in OKT3-induced human T-cells harboring SiRNA assessed as restoration of restimulation-induced cell death at 1 to 10 uM preincubated for 30 mins followed by OKT3 stimulation and measured 24 hrs post dose by propidium iodide staining based flow cytometry
Outline: (§3)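 PBL from healthy donors, activated with anti-CD3/CD28 and then kept in IL-2. siRNA (SAP or control, 200 pmol) delivered by nucleofection, then 4 days in IL-2. 10^5 cells/well in triplicate; inhibitor (1, 5, 10 μM) added 30 min before OKT3 restimulation (1–500 ng/ml) for 24 h. PI staining, fixed 30 s flow acquisition; % cell loss.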

[5] = tested on: Serotonin (5-HT) receptor; assay: Antagonist activity at serotonin receptor in human PBMC assessed as inhibition of PMA-stimulated superoxide anion generation at 10 uM preincubated for 1 hr followed by PMA-stimulation and measured after 30 mins by spectrophotometric method; conditions: 0.5 h
[6] = target: T1, Diacylglycerol kinase alpha; assay: Inhibition of DGKalpha in OKT3-induced human Jurkat cells harboring SAP ShRNA assessed as restoration of restimulation-induced cell death at 1 uM measured after 24 hrs by trypan blue exclusion method; type: cell-based; outline: as §1
[7] = target: T1, Diacylglycerol kinase alpha; assay: Inhibition of DGKalpha in PHA-induced human Jurkat cells harboring SAP ShRNA assessed as restoration of restimulation-induced cell death at 1 uM measured after 24 hrs by trypan blue exclusion method; type: cell-based; outline: as §1
[8] = target: T1, Diacylglycerol kinase alpha; assay: Inhibition of DGKalpha expressed in 293T cell homogenates at 100 uM using DAG as substrate measured after 5 mins in presence of [gamma-32P]ATP by TLC analysis relative to control
[9] = target: T1, Diacylglycerol kinase alpha; assay: Inhibition of DGKalpha in OKT3-induced human T cells harboring SAP SiRNA assessed as restoration of restimulation-induced cell death at 1 to 10 uM preincubated for 30 mins followed by OKT3 stimulation and measured 24 hrs post dose by propidium iodide staining based flow cytometry; outline: as §3
T-cell = assay: Cytotoxicity against human T cells assessed as cell death at 1 to 10 uM measured after 24 hrs propidium iodide staining based flow cytometry; outline: as §3
[10] = target: T1, Diacylglycerol kinase alpha; assay: Inhibition of DGKalpha in OKT3-induced human T cells harboring SAP siRNA assessed as restoration of TCR-induced NR4A1 upregulation at 10 uM after 4 hrs by RT-PCR analysis; type: cell-based; outline: as §2
[11] = target: Diacylglycerol kinase zeta (Homo sapiens) (UniProt Q13574); assay: Inhibition of DGKzeta (unknown origin) expressed in human 293T cells at 100 uM using DAG as substrate measured after 5 mins in presence of [gamma-32P]ATP by TLC analysis
Outline: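 293T cells transiently transfected with the DGKζ plasmid or empty vector; homogenates collected 48 h later. Compound at 100 μM. Reaction run 5 min at 27 °C with saturating 1,2-dioleoyl-sn-glycerol, γ32P-ATP plus 25 μM unlabelled ATP, and MgCl2, at pH 8. Stopped with HCl, lipids extracted and separated by TLC, read by phosphorimaging. At least three experiments in triplicate.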

[12] = target: T1, Diacylglycerol kinase alpha; assay: Inhibition of DGKalpha in OKT3-induced human T cells harboring SAP SiRNA assessed as restoration of restimulation-induced cell death at >=5 uM preincubated for 30 mins followed by OKT3 stimulation and measured 24 hrs post dose by propidium iodide staining based flow cytometry; outline: as §3
[13] = target: Diacylglycerol kinase alpha (Sus scrofa, UniProt P20192); assay: Inhibition of pig FLAG3-tagged DGKalpha expressed in African green monkey COS7 cells using 1,2-dioleoyl-sn-glycerol as substrate measured after 30 mins by ADP-Glo luminescence assay
[14] = target: T1, Diacylglycerol kinase alpha; assay: Inhibition of DGKalpha in human erythrocytes using OAG as substrate preincubated for 1 min followed by OAG addition and measured after 8 mins in presence of [gamma-32P]ATP; type: cell-based
[15] = target: T2, 5-hydroxytryptamine receptor 2C (Homo sapiens, UniProt P28335); assay: Binding affinity to 5HT2C receptor (unknown origin)
T2 sequence (P28335 whole entry): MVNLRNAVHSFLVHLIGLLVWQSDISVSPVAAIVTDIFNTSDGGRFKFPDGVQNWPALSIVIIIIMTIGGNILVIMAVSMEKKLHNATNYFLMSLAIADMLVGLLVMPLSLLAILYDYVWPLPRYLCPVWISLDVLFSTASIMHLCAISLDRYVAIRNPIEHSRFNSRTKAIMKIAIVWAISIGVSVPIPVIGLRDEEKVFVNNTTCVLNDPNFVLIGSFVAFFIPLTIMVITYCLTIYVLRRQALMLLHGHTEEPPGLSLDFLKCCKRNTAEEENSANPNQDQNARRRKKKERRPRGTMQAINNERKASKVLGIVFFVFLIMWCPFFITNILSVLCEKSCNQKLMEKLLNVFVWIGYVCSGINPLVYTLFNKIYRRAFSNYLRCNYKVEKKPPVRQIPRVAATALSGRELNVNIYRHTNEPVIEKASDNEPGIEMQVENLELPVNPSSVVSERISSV

[16] = Solubility of the compound in DMSO; type: physicochemical
[17] = target: Diacylglycerol kinase alpha (Rattus norvegicus, UniProt P51556); assay: Inhibition of rat FLAG-tagged DGKalpha expressed in HEK293T cells using DAG as substrate measured after 15 mins in presence of [gamma-32P]ATP by scintillation counting method
Diacylglycerol kinase alpha (Rattus norvegicus, UniProt P51556), sequence (P51556 whole entry): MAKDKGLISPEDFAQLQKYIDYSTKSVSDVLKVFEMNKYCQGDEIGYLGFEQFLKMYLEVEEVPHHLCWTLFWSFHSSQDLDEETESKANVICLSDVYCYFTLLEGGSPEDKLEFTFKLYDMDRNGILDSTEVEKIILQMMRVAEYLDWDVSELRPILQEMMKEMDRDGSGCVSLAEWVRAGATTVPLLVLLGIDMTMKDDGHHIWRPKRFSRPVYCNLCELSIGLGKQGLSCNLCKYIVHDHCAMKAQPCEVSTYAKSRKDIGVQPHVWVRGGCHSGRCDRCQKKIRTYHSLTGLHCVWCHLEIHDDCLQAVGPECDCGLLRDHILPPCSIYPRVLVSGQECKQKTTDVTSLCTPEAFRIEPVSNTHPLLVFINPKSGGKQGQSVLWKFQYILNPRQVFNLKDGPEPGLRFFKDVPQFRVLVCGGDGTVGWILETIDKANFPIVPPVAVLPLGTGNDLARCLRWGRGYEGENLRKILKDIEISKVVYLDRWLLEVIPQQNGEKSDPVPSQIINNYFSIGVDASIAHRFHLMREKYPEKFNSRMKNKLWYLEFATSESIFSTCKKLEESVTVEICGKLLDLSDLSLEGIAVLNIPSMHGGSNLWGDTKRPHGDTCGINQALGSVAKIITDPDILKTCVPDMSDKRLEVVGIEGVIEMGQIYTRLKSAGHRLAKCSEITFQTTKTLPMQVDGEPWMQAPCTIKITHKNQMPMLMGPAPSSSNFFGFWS

Diacylglycerol kinase zeta (Homo sapiens), sequence (Q13574 whole entry): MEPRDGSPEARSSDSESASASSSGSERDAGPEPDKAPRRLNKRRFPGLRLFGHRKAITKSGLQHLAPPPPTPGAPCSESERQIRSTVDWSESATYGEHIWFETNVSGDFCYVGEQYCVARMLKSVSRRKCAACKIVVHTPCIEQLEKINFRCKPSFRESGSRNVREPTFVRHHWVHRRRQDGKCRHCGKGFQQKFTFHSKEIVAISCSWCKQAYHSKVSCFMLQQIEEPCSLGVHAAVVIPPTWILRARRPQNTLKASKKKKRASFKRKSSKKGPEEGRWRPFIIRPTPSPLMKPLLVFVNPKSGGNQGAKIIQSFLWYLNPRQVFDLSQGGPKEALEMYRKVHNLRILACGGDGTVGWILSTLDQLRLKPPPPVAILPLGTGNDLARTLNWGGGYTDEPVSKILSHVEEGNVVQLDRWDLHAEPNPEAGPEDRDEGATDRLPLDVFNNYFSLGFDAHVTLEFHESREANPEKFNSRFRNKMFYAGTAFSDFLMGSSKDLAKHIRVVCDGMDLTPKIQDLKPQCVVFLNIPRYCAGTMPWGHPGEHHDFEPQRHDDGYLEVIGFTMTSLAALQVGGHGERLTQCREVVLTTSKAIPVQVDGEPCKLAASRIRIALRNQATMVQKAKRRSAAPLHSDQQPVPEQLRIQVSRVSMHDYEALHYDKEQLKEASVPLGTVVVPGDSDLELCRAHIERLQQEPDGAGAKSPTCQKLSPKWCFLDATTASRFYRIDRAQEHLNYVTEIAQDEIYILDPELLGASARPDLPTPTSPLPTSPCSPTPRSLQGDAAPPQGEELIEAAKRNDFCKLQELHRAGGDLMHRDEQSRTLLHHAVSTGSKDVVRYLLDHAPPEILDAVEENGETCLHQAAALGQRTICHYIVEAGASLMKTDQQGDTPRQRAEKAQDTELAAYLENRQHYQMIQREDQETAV
T1 sequence (P23743 whole entry): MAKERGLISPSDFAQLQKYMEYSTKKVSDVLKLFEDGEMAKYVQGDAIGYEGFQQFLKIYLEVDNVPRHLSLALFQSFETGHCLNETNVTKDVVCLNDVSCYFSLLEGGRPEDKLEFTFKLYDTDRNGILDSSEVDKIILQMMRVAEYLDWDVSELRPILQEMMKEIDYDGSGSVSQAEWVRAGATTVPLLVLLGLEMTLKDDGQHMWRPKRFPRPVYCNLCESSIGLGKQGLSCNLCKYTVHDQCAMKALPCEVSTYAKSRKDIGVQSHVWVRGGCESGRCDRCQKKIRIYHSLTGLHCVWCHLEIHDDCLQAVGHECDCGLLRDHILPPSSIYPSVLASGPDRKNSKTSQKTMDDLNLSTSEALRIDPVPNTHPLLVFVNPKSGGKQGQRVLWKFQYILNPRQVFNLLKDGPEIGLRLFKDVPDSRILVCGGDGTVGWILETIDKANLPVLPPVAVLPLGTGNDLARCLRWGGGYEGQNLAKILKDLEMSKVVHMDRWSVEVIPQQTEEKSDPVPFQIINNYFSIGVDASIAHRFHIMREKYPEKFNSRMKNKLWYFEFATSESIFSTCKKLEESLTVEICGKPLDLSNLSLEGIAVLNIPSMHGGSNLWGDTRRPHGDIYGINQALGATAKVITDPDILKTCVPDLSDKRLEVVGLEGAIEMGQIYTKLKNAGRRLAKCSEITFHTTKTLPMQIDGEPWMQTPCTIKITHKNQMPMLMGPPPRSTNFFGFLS
Diacylglycerol kinase alpha (Sus scrofa, UniProt P20192), sequence (P20192 whole entry): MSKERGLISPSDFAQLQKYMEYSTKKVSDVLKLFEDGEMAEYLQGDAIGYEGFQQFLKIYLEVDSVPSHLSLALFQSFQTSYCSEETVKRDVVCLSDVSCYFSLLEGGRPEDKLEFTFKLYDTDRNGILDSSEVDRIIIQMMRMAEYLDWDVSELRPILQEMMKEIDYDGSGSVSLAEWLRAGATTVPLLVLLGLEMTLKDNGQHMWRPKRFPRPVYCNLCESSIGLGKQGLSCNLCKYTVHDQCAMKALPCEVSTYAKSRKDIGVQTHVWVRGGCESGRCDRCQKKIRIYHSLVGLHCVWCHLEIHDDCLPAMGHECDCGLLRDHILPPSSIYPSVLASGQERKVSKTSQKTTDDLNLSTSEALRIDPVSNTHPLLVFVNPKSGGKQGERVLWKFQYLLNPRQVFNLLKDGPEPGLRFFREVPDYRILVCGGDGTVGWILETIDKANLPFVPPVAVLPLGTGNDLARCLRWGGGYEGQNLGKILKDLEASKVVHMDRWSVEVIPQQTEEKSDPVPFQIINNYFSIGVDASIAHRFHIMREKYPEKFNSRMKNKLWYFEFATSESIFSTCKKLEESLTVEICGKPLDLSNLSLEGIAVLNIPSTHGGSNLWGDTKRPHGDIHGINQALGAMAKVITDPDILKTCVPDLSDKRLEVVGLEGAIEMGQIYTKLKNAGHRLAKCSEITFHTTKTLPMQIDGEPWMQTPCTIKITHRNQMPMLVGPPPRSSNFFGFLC

Compound: Cc1ccc2c(C(=O)CN3CCN(C(=O)c4ccco4)CC3)c(C)[nH]c2c1
- Activity (Jurkat): Non-Toxic
- Activity [1]: 4%
- IC50 [2]: 4.28 to 4.3 µM
- inhibition [3]: Active
- Activity [4]: inactive
- inhibition (INH) [5]: Not Active
- inhibition [6]: Active
- inhibition [7]: Active
- inhibition [8]: 93%
- inhibition [9]: Active
- Activity (T-cell): Non-Toxic
- inhibition [10]: Active
- inhibition [11]: inactive

Compound: O=C(NCC(=O)N1CCN(C(c2ccccc2)c2ccccc2)CC1)c1ccco1
- Activity [1]: 68%

Compound: O=C1CC2(CCCC2)C(=O)N1CN1CCN(C(c2ccccc2)c2ccccc2)CC1
- Activity [1]: 68%

Compound: O=c1c2ccccc2[nH]c(=S)n1CCCN1CCN(c2cccc(Cl)c2)CC1
- Activity [1]: 39%

Compound: O=C1/C(=C\C=C\c2ccco2)SC(=S)N1NS(=O)(=O)c1ccccc1
- inhibition [12]: Active
- Activity (Jurkat): Toxic
- Activity [4]: Active
- inhibition (INH) [5]: Not Active
- inhibition [6]: Active
- inhibition [7]: Active
- IC50 [13]: 0.6 µM

Compound: CCCCCCCC(=O)OCCOC(=O)CCCCCCC [ETHYLENE GLYCOL DIOCTANOATE]
- Ki [14]: 58 µM

Compound: COc1ccccc1CCN1CCC(CN(C)C(=O)C2=CCCCC2)CC1
- Activity [1]: 57%

Compound: O=C(Cc1cn2ccsc2n1)N1CCN(C(c2ccccc2)c2ccccc2)CC1
- Activity [1]: 64%

Compound: O=C(Cn1cnc2sccc2c1=O)N1CCN(C(c2ccccc2)c2ccccc2)CC1
- Activity [1]: 75%

Compound: CC[C@H](C)[C@@H](OC(C)=O)[C@@H](C)C1=CC(=O)C2=C(O[C@]3(C)CC[C@H]4O[C@@H](C(C)(C)O)CC[C@]4(C)[C@H]3[C@@H]2O)C1=O [COCHLIOQUINONE A]
- Ki [14]: 2.26 µM

Compound: O=c1c2ccccc2[nH]c(=S)n1CCN1CCC(=C(c2ccc(F)cc2)c2ccc(F)cc2)CC1 [DIACYLGLYCEROL KINASE INHIBITOR II]
- Activity [1]: 28%
- IC50 [2]: 10.6 µM
- inhibition [8]: 81%
- inhibition [11]: inactive
- IC50 [13]: 18 µM

Compound: C/C=C(\C)[C@@H](OC(C)=O)[C@@H](C)C1=CC(=O)C2=C(O[C@]3(C)CC[C@H]4O[C@@H](C(C)(C)O)CC[C@]4(C)[C@H]3[C@@H]2O)C1=O [STEMPHONE]
- Ki [14]: 3.32 µM

Compound: O=C(c1ccc(F)cc1)C1CCN(CCn2c(=O)[nH]c3ccccc3c2=O)CC1 [KETANSERIN]
- Activity (Jurkat): Non-Toxic
- Activity [4]: inactive
- inhibition (INH) [5]: Active
- inhibition [6]: Active
- inhibition [7]: Active
- inhibition [9]: inactive
- Activity (T-cell): Non-Toxic

Compound: O=C(CN1CCN(Cc2ccccc2)CC1)c1c[nH]c2ccccc12
- Activity [1]: 72%

Compound: Cc1nc2sccn2c(=O)c1CCN1CCC(=C(c2ccc(F)cc2)c2ccc(F)cc2)CC1 [RITANSERIN]
- Activity (Jurkat): Non-Toxic
- Activity [1]: 17%
- IC50 [2]: 16.7 µM
- Activity [4]: inactive
- inhibition (INH) [5]: Active
- inhibition [6]: Active
- inhibition [7]: Active
- Ki [15]: 0.00071 µM
- inhibition [9]: Active
- Activity (T-cell): Non-Toxic
- inhibition [10]: Active

Compound: Cc1nc2n(c(=O)c1CCN1CCC(c3noc4cc(F)ccc34)CC1)CCCC2 [RISPERIDONE]
- solubility [16]: Insoluble

Compound: COc1ccccc1OCCCN1CCN(C(=O)c2ccc(=O)[nH]n2)CC1
- Activity [1]: 67%

Compound: O=c1c2ccccc2[nH]c(=S)n1CCN1CCN(Cc2ccccc2)CC1
- Activity [1]: 49%

Compound: COc1ccccc1N1CCN(CCCNc2cc(=O)n(C)c(=O)n2C)CC1
- Activity [1]: 75%

Compound: O=C1C(=O)N(C2CCCC2)C(=O)N1CN1CCC(Cc2ccccc2)CC1
- Activity [1]: 50%

Compound: Cc1nc2sccn2c(=O)c1CCN1CCC(=C(c2ccccc2)c2ccc(F)cc2)CC1
- IC50 [14]: 3.8 µM
- Activity [1]: 27%
- IC50 [2]: 19.7 to 19.8 µM
- IC50 [17]: 20 µM
- inhibition [8]: 68%
- inhibition [11]: inactive
- IC50 [13]: 25 µM

Compound: O=C(CN1CCC(n2nnc3ccccc32)CC1)N(C1CCCCC1)C1CCCCC1
- solubility [16]: Insoluble

Compound: O=C(CCCN1CCC(O)(c2ccc(Cl)cc2)CC1)c1ccc(F)cc1
- Activity [1]: 62%
